Here are results for 3 molecules from PMC3422576 (Science translational medicine, 2010).

A value given as a limit tells only on which side of the number the result lay.

In assay [1] the test system is Ptch+/−p53−/− medulloblastoma tumors. As to the kind of experiment: Ptch+/−p53−/− medulloblastoma allograft efficacy study in nude mice. The format is in vivo, mouse.
The subject of a further assay is resistant tumor cells. As to the kind of experiment: Ex-vivo medulloblastoma proliferation assay. The assay is classed as cell-based, mouse. Conditions: cells freshly isolated from resistant tumors.
A further assay deals with human Smo (Homo sapiens, UniProt Q99835). As to the kind of experiment: Smo Agonist 1.5 displacement assay, human Smo. The assay is classed as binding.
The next assay deals with mouse Smo (Mus musculus, UniProt P56726). As to the kind of experiment: Smo Agonist 1.5 displacement assay, mouse Smo. The format is binding.
The test system of a further assay is Gli1 mRNA. As to the kind of experiment: Gli1 mRNA in Ptch+/−p53−/− medulloblastoma allografts in nude mice. The assay is classed as in vivo, mouse. Conditions: oral, 20 mg/kg/day qd.
The target of a further assay is Mouse Smo Wild-type (Mus musculus, UniProt P56726). The assay is classed as cell-based. The method in brief:
(§1)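 C3H10T1/2 cells transiently co-transfected with HA-tagged mouse Smo (wild-type or point mutant, in pcDNA3.1), a Gli-luciferase reporter and TK-driven renilla luciferase. Serial dilutions of test compound (0.001 to 10 μM final) added 24 h post-transfection. Firefly and renilla luciferase read by dual-luciferase assay after a further 24 h. Percent inhibition calculated relative to DMSO control.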

The target of a further assay is Mouse Smo N223D (Mus musculus, UniProt P56726, N223D). The assay is classed as cell-based. The method in brief: as §1
The target in another assay is Mouse Smo L225R (Mus musculus, UniProt P56726, L225R). The format is cell-based. The method in brief:
as §1

The target of the next assay is Mouse Smo D388N (Mus musculus, UniProt P56726, D388N). The assay is classed as cell-based. The method in brief:
as §1

The target of a further assay is Mouse Smo S391N (Mus musculus, UniProt P56726, S391N). The assay is classed as cell-based. The gist of the method:
as §1

The target of the next assay is Mouse Smo G457S (Mus musculus, UniProt P56726, G457S). The format is cell-based. The method in brief:
as §1

Assay [2] has as its system Ptch+/−Hic+/− medulloblastoma tumors. As to the kind of experiment: Ptch+/−Hic+/− medulloblastoma allograft efficacy study in nude mice. The format is in vivo, mouse.
For assay [3], the system named is Gli1, Ptch1, Ptch2 and CyclinD1 mRNA. As to the kind of experiment: Hh target gene mRNA in Ptch+/−Hic1+/− medulloblastoma allografts in nude mice. Conditions: Ptch+/−Hic1+/− allograft, oral, initial treatment. The assay is classed as in vivo, mouse.

Usually IC50 stands for the concentration needed to halve the response being measured. Low readings indicate inhibition by little substance, high ones a need for much substance.

Chain of Mouse Smo S391N (P56726 33-793 S391N): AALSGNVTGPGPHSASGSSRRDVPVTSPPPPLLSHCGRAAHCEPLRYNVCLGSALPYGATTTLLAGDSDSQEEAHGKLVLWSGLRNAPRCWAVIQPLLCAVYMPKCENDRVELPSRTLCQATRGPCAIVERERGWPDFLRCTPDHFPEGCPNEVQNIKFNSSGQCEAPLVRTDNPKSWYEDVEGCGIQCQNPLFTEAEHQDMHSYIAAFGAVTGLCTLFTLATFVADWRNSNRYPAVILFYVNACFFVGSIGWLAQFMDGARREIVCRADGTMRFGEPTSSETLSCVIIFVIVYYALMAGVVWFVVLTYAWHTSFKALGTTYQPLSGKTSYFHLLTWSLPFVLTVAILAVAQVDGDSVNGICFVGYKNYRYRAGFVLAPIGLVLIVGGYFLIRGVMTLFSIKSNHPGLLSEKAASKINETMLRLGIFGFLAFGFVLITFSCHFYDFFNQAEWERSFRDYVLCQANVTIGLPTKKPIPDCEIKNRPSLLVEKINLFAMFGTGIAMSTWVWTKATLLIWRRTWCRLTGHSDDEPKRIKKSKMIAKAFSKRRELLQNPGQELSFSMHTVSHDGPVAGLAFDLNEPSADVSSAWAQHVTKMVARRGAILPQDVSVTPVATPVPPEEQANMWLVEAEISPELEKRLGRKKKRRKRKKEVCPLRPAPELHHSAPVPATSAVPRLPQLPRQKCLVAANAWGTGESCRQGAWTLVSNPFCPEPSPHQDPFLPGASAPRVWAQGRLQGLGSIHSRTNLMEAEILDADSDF
Chain of Mouse Smo G457S (P56726 33-793 G457S): as the sequence (P56726 33-793 S391N) above, with N359S, G425S counted along it
Chain of Mouse Smo L225R (P56726 33-793 L225R): as the sequence (P56726 33-793 S391N) above, with L193R, N359S counted along it
Chain of Mouse Smo D388N (P56726 33-793 D388N): as the sequence (P56726 33-793 S391N) above, with D356N, N359S counted along it
Chain of Mouse Smo N223D (P56726 33-793 N223D): as the sequence (P56726 33-793 S391N) above, with N191D, N359S counted along it
Chain of human Smo (Q99835 28-787): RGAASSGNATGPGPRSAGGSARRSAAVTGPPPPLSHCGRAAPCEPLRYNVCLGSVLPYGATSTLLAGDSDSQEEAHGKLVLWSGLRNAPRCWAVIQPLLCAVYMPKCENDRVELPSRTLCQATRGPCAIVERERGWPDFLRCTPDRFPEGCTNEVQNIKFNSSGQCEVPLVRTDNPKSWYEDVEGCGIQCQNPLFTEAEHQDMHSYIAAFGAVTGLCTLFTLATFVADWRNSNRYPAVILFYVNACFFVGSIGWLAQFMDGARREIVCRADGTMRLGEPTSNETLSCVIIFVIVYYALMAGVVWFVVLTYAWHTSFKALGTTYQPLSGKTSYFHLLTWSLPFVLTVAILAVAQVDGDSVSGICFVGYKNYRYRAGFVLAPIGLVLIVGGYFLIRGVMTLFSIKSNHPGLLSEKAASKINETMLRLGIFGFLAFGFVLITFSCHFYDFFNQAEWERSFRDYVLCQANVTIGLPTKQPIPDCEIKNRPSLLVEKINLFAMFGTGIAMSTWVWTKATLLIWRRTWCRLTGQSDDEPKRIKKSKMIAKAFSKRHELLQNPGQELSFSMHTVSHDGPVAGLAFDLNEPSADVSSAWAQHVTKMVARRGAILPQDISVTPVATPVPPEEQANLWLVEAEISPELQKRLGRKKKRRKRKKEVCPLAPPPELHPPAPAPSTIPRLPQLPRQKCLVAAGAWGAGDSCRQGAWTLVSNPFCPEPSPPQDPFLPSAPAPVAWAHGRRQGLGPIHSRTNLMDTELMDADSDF
Chain of mouse Smo (P56726 33-793): as the sequence (P56726 33-793 S391N) above, with N359S counted along it
Chain of Mouse Smo Wild-type (P56726 33-793): as the sequence (P56726 33-793 S391N) above, with N359S counted along it

With `Nc1cc(C(F)(F)F)c(-c2cc(N3CCOCC3)nc(N3CCOCC3)n2)cn1` [NVP-BKM120, reference compound], the “tumor growth inhibition in established NVP-LDE225 resistant tumors” value in assay [1] (treatment of established NVP-LDE225 resistant tumors, data not shown) is “modest but not statistically significant tumor growth inhibition”.

With HhAntag, the “growth of resistant tumor cells upon exposure” value with resistant tumor cells was “largely unaffected”.

As to `Cc1c(C(=O)Nc2ccc(N3C[C@@H](C)O[C@@H](C)C3)nc2)cccc1-c1ccc(OC(F)(F)F)cc1` [NVP-LDE225], the IC50 on human Smo is 11 nM; at mouse Smo it was 12 nM; on Mouse Smo Wild-type, 6 nM; against Mouse Smo N223D, over 10000 nM; against Mouse Smo L225R, over 10000 nM; against Mouse Smo D388N it was over 10000 nM. Besides, the half-inhibitory concentration (IC50) at Mouse Smo S391N is over 10000 nM; at Mouse Smo G457S, 400 nM. Moreover, in the assay with Gli1 mRNA, the “expression of Hh pathway target gene Gli1 in tumors” value is “completely suppressed”. For the same molecule, the tumor growth result in assay [1] (10 mg/kg/day, Ptch+/−p53−/− allograft) is given as “partial growth inhibition”. In addition, the “tumor response during initial treatment” value in [2] (Ptch+/−Hic1+/− allograft, oral) is “tumor regression”. Further, the “number of complete regressions” value in assay [2] (Ptch+/−Hic+/− allograft, after 61 days of treatment, n=8, NVP-LDE225 80 mg/kg/day qd, NVP-BEZ235 40 mg/kg/day qd) is on record as 1. For the same molecule, the “Gli1, Ptch1, Ptch2 and CyclinD1 mRNA expression in tumors” value in [3] is given as “Pronounced inhibition”.
